How the values were obtained:
[1] = molecular target: T1, 5-hydroxytryptamine receptor 1A (Homo sapiens, UniProt P08908); test: Displacement of [3H]-8-OH-DPAT from human 5HT1AR expressed in HEK293 cell membranes after 1 hr by microbeta counting method
T1 sequence (P08908 whole entry): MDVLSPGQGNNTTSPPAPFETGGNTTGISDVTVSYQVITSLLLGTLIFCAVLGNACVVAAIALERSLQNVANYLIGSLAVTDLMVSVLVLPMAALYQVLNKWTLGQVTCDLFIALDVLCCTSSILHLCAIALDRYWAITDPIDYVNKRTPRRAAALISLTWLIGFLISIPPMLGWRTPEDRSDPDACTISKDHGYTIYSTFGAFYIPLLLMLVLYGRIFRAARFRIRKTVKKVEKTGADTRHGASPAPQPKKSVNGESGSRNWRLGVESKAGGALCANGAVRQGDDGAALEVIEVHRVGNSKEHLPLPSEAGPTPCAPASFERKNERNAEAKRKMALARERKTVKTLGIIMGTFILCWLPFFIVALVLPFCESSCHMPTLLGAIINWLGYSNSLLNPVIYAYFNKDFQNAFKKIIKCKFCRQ
Summary of the method: (§1)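 HEK293 (5-HT1A, 5-HT6, 5-HT7b, D2L) or CHO-K1 (5-HT2A) membranes, all Tris–HCl with 4 mM MgCl2 plus receptor-specific EDTA/pargyline/ascorbate (D2L adds NaCl, KCl, CaCl2). Nonspecific binding: 10 μM 5-HT (5-HT1A, 5-HT7), chlorpromazine (5-HT2A), methiothepine (5-HT6), haloperidol (D2L). Triplicate, 7–8 concentrations (10⁻¹¹–10⁻⁴ M), filtration; Ki via Cheng–Prusoff, mean of three experiments.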

[2] = molecular target: 5-hydroxytryptamine receptor 2A (Homo sapiens, UniProt P28223); test: Displacement of [3H]-Ketanserin from human 5HT2AR expressed in CHO-K1 cell membranes after 1.5 hrs by microbeta counting method; summary of the method: as §1
D(2) dopamine receptor = D(2) dopamine receptor (Homo sapiens, UniProt P14416); test: Displacement of [3H]-Raclopride from human dopamine D2L receptor expressed in HEK293 cell membranes after 1 hr by microbeta counting method
Summary of the method: as §1, with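 “experiments. Incubation 1 h 37 °C; 5-HT1A 1 h and 5-HT2A 1.5 h, room temperature.” for “experiments.”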

[3] = molecular target: Histamine H1 receptor (Homo sapiens) (UniProt P35367); test: Displacement of [3H]pyrilamine from recombinant human histamine H1 receptor at 1 uM after 60 mins by scintillation counting relative to control
Cytochrome P450 3A4 = Cytochrome P450 3A4 (Homo sapiens, UniProt P08684); test: Inhibition of CYP3A4 (unknown origin) at 0.025 to 25 uM after 2 hrs by firefly luciferase-luminescence based P450-glo assay; format: ADME
Summary of the method: (§2)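 Recombinant CYP3A4 or CYP2D6 incubated 2 h with test compound (0.025–25 μM final) and an isoform-specific luciferin derivative. Firefly luciferase then added, and luminescence is proportional to D-luciferin formed. Reference inhibitors: ketoconazole (CYP3A4) and quinidine (CYP2D6, 0.1–100 nM).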

Cytochrome P450 2D6 [4] = molecular target: T2, Cytochrome P450 2D6 (Homo sapiens, UniProt P10635); test: Inhibition of CYP2D6 (unknown origin) at 0.025 to 25 uM after 2 hrs by firefly luciferase-luminescence based P450-glo assay; format: ADME; summary of the method: as §2
Cytochrome P450 2D6 [5] = molecular target: T2, Cytochrome P450 2D6; test: Induction of CYP2D6 (unknown origin) at 0.025 to 25 uM after 2 hrs by firefly luciferase-luminescence based P450-glo assay; format: ADME; summary of the method: as §2
[6] = Cmax in Wistar rat at 10 mg/kg, po administered as single dose by LC/MS analysis; format: ADME, organism-based; set-up: dose 10 mg/kg, route oral; conditions: in vivo
Summary of the method: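 Male Wistar rats (229–272 g), fasted 16 h before and 4 h after dosing, given 10 mg/kg orally in water. Four rats per time point at 15 min, 30 min, 1, 2, 4 and 8 h. Plasma (K3EDTA) and brain homogenate collected and analysed by LC-MS/MS.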

T2 sequence (P10635 whole entry): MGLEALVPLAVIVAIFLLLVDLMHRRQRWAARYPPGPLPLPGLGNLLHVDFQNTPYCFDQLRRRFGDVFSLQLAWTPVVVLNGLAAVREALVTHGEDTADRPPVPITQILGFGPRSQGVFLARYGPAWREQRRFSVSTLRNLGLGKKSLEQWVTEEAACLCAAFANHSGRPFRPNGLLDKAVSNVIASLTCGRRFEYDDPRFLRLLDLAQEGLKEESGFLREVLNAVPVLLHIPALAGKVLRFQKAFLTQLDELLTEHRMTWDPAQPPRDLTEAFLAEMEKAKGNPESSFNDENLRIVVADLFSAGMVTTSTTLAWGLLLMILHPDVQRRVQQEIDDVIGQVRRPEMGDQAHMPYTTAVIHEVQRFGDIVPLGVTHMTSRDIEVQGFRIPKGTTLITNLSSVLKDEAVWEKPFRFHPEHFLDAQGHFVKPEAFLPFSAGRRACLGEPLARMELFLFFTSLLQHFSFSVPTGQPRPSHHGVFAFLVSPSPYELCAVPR
Chain of D(2) dopamine receptor (P14416 whole entry): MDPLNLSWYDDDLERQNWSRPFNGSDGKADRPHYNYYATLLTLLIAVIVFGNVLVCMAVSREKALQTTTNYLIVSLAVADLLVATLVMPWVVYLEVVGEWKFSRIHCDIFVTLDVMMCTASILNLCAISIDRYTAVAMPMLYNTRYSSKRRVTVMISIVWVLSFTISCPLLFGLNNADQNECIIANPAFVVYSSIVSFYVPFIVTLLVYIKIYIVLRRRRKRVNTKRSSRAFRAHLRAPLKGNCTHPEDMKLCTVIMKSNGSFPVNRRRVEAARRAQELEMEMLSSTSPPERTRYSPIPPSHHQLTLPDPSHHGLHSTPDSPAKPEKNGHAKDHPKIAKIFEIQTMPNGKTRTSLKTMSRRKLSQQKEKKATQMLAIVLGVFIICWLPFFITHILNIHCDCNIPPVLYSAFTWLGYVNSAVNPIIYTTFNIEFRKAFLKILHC
Chain of 5-hydroxytryptamine receptor 2A (P28223 whole entry): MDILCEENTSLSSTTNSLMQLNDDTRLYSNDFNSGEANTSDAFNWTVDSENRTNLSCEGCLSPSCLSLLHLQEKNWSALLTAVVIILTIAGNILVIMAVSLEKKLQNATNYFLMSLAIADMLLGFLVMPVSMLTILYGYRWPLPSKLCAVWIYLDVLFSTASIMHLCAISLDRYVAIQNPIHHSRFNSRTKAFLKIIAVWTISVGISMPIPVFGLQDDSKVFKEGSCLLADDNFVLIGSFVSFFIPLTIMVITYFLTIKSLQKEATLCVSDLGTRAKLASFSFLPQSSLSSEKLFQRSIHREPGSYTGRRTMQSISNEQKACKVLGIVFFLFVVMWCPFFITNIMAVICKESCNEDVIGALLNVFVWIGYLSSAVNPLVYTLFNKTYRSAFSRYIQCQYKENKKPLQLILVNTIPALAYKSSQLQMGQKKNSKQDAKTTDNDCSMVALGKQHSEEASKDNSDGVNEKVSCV
Chain of Histamine H1 receptor (Homo sapiens) (P35367 whole entry): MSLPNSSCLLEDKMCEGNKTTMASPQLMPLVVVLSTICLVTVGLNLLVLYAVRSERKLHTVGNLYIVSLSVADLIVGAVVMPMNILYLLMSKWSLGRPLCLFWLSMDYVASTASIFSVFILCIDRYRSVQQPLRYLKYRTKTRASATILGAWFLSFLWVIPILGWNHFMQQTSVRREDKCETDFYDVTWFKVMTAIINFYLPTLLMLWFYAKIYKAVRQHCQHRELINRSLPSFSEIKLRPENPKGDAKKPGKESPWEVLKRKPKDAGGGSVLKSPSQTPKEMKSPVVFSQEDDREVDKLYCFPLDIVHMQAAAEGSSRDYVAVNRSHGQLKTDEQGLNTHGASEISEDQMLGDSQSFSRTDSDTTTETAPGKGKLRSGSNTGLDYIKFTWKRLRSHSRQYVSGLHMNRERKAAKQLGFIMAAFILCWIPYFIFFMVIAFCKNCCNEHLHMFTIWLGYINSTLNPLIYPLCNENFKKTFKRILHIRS
Chain of Cytochrome P450 3A4 (P08684 whole entry, canonical isoform): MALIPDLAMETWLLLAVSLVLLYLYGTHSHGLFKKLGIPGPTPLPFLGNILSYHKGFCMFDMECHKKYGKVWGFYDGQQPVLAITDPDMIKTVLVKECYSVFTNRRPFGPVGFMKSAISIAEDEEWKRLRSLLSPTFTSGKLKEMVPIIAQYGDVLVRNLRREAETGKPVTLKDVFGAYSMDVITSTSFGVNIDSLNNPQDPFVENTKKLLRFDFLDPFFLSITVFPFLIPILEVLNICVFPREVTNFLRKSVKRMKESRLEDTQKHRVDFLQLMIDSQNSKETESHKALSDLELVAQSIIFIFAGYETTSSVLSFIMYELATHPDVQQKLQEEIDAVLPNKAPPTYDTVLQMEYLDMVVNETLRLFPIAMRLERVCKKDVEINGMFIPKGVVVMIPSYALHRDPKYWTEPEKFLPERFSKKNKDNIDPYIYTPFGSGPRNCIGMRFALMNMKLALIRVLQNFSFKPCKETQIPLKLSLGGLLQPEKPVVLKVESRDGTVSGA

- Ki [1]: 2790 nM
- Ki [2]: 441 nM
- Ki (D(2) dopamine receptor): 3480 nM
- inhibition [3]: -4.9%
- inhibition (INH) (Cytochrome P450 3A4): Not Active
- inhibition (INH) (Cytochrome P450 2D6 [4]): Not Active
- Activity (Cytochrome P450 2D6 [5]): Active
- Cmax [6]: 140 ng/mL
SMILES: CCc1nc2c(N3CCNCC3)ccnc2n1Cc1cccc(F)c1

— ChEMBL document CHEMBL4145461, “Novel non-sulfonamide 5-HT6 receptor partial inverse agonist in a group of imidazo[4,5-b]pyridines with cognition enhancing properties” (Eur J Med Chem, 2018)
